ChEMBL document CHEMBL3091458, “Design, synthesis, and biological evaluation of 1,2,4-triazole bearing 5-substituted biphenyl-2-sulfonamide derivatives as potential antihypertensive candidates” (Bioorg Med Chem, 2013)
Values belong to the molecule of their own block, whether it stands above or below them.

Key:
[1] = Displacement of [125I]-Ang-2 from AT2 receptor in porcine myometrial membranes after 1.5 hrs; type: cell membranes, Sus scrofa
Method in brief: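 Membranes were made from porcine uteri (myometrium). AT1 binding was blocked by adding losartan. [125I]Ang II binding ran in 50 mM Tris-HCl pH 7.4 with 100 mM NaCl, 10 mM MgCl2, 1 mM EDTA, 0.025% bacitracin and 0.2% BSA, at 25 °C for 1.5 h. Bound ligand was caught on GF/C filters, washed with cold Tris and gamma-counted. IC50 was the concentration displacing 50% of specific binding. Run in triplicate.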

[2] = Displacement of [125I]-Ang-2 from AT1 receptor in rat liver membranes after 1.5 hrs; type: cell membranes, Membrane
[3] = target: T1, Type-2 angiotensin II receptor (Homo sapiens, UniProt P50052); test: Binding affinity to AT2 receptor (unknown origin)
T1 sequence (P50052 whole entry): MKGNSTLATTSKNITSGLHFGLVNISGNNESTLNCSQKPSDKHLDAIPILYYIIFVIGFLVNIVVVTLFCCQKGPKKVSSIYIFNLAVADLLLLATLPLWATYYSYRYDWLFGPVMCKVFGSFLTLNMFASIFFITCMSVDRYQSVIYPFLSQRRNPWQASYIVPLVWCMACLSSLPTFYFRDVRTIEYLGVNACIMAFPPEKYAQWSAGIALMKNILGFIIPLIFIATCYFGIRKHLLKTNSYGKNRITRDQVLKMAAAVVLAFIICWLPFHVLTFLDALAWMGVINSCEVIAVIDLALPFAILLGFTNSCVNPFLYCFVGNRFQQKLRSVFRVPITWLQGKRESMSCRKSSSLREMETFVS

[4] = target: T2, Type-1 angiotensin II receptor (Homo sapiens, UniProt P30556); test: Binding affinity to AT1 receptor (unknown origin)
T2 sequence (P30556 whole entry): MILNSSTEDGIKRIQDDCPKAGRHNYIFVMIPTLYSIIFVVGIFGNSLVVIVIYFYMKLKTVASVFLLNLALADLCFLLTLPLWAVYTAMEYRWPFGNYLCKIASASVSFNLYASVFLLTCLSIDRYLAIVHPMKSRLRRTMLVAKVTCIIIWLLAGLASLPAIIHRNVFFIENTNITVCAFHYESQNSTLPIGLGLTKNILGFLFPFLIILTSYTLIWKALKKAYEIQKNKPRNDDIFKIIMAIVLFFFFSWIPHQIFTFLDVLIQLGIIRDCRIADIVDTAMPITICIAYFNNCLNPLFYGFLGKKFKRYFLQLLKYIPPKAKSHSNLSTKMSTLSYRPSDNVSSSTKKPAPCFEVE

[5] = system: Rattus norvegicus; test: Toxicity in renal spontaneously hypertensive rat model assessed as reduction of heart rate at 20 mg/kg, po measured at 1 hr by tail-cuff method relative to control; type: organism-based; parameters: dose 20 mg/kg, route oral; details: in vivo
Method in brief: (§1)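 Spontaneously hypertensive rats were dosed orally with the test agent at 20 mg/kg, with a saline-dosed control group. SAP, DAP, MAP and heart rate were recorded before dosing and at 1, 2, 4, 6 and 8 h after. Change was taken as the post-dose value minus the pre-dose value. Significance was judged against the control at p < 0.1 and p < 0.05.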

[6] = system: Rattus norvegicus; test: Antihypertensive activity in renal spontaneously hypertensive rat model assessed as reduction of systolic arterial pressure at 20 mg/kg, po measured at 1 hr by tail-cuff method relative to control; type: functional, Artery; method in brief: as §1
[7] = system: Rattus norvegicus; test: Antihypertensive activity in renal spontaneously hypertensive rat model assessed as reduction of systolic arterial pressure at 20 mg/kg, po measured at 8 hrs by tail-cuff method relative to control; type: functional, Artery; method in brief: as §1
[8] = system: Rattus norvegicus; test: Antihypertensive activity in renal spontaneously hypertensive rat model assessed as reduction of systolic arterial pressure at 20 mg/kg, po measured at 6 hrs by tail-cuff method relative to control; type: functional, Artery; method in brief: as §1
[9] = system: Rattus norvegicus; test: Antihypertensive activity in renal spontaneously hypertensive rat model assessed as reduction of systolic arterial pressure at 20 mg/kg, po measured at 4 hrs by tail-cuff method relative to control; type: functional, Artery; method in brief: as §1
[10] = system: Rattus norvegicus; test: Antihypertensive activity in renal spontaneously hypertensive rat model assessed as reduction of mean arterial pressure at 20 mg/kg, po measured at 8 hrs by tail-cuff method relative to control; type: functional, Artery; method in brief: as §1
[11] = system: Rattus norvegicus; test: Antihypertensive activity in renal spontaneously hypertensive rat model assessed as reduction of diastolic arterial pressure at 20 mg/kg, po measured at 1 hr by tail-cuff method relative to control; type: functional, Artery; method in brief: as §1
[12] = system: Rattus norvegicus; test: Toxicity in renal spontaneously hypertensive rat model assessed as reduction of heart rate at 20 mg/kg, po measured at 4 hrs by tail-cuff method relative to control; type: organism-based; parameters: dose 20 mg/kg, route oral; details: in vivo; method in brief: as §1
[13] = system: Rattus norvegicus; test: Antihypertensive activity in renal spontaneously hypertensive rat model assessed as reduction of mean arterial pressure at 20 mg/kg, po measured at 6 hrs by tail-cuff method relative to control; type: functional, Artery; method in brief: as §1
[14] = system: Rattus norvegicus; test: Antihypertensive activity in renal spontaneously hypertensive rat model assessed as reduction of diastolic arterial pressure at 20 mg/kg, po measured at 8 hrs by tail-cuff method relative to control; type: functional, Artery; method in brief: as §1
[15] = system: Rattus norvegicus; test: Antihypertensive activity in renal spontaneously hypertensive rat model assessed as reduction of diastolic arterial pressure at 20 mg/kg, po measured at 2 hrs by tail-cuff method relative to control; type: functional, Artery; method in brief: as §1
[16] = system: Rattus norvegicus; test: Antihypertensive activity in renal spontaneously hypertensive rat model assessed as reduction of mean arterial pressure at 20 mg/kg, po measured at 4 hrs by tail-cuff method relative to control; type: functional, Artery; method in brief: as §1
[17] = system: Rattus norvegicus; test: Antihypertensive activity in renal spontaneously hypertensive rat model assessed as reduction of diastolic arterial pressure at 20 mg/kg, po measured at 4 hrs by tail-cuff method relative to control; type: functional, Artery; method in brief: as §1
[18] = system: Rattus norvegicus; test: Toxicity in renal spontaneously hypertensive rat model assessed as reduction of heart rate at 20 mg/kg, po measured at 2 hrs by tail-cuff method relative to control; type: organism-based; parameters: dose 20 mg/kg, route oral; details: in vivo; method in brief: as §1
[19] = system: Rattus norvegicus; test: Antihypertensive activity in renal spontaneously hypertensive rat model assessed as reduction of systolic arterial pressure at 20 mg/kg, po measured at 2 hrs by tail-cuff method relative to control; type: functional, Artery; method in brief: as §1
[20] = system: Rattus norvegicus; test: Antihypertensive activity in renal spontaneously hypertensive rat model assessed as reduction of diastolic arterial pressure at 20 mg/kg, po measured at 6 hrs by tail-cuff method relative to control; type: functional, Artery; method in brief: as §1
[21] = system: Rattus norvegicus; test: Toxicity in renal spontaneously hypertensive rat model assessed as reduction of heart rate at 20 mg/kg, po measured at 8 hrs by tail-cuff method relative to control; type: organism-based; parameters: dose 20 mg/kg, route oral; details: in vivo; method in brief: as §1
[22] = system: Rattus norvegicus; test: Antihypertensive activity in renal spontaneously hypertensive rat model assessed as reduction of mean arterial pressure at 20 mg/kg, po measured at 1 hr by tail-cuff method relative to control; type: functional, Artery; method in brief: as §1
[23] = system: Rattus norvegicus; test: Toxicity in renal spontaneously hypertensive rat model assessed as reduction of heart rate at 20 mg/kg, po measured at 6 hrs by tail-cuff method relative to control; type: organism-based; parameters: dose 20 mg/kg, route oral; details: in vivo; method in brief: as §1
[24] = system: Rattus norvegicus; test: Antihypertensive activity in renal spontaneously hypertensive rat model assessed as reduction of mean arterial pressure at 20 mg/kg, po measured at 2 hrs by tail-cuff method relative to control; type: functional, Artery; method in brief: as §1

Compound: Cc1ccc(S(=O)(=O)NC(=O)OC(C)(C)C)c(-c2ccc(Cn3cncn3)cc2)c1
IC50 [1]: 289 nM | IC50 [2]: > 10000 nM

Compound: COc1ccc(S(=O)(=O)NC(=O)OCc2ccccc2)c(-c2ccc(Cn3cncn3)cc2)c1
IC50 [1]: > 10000 nM | IC50 [2]: > 10000 nM

Compound: CCCCOC(=O)NS(=O)(=O)c1ccc(CC(C)C)cc1-c1ccc(NCCC)cc1
IC50 [1]: > 10000 nM | IC50 [2]: > 10000 nM

Compound: CCOC(=O)NS(=O)(=O)c1ccc(CN(CC)CC)cc1-c1ccc(Cn2cncn2)cc1
IC50 [1]: 117 nM | IC50 [2]: > 10000 nM

Compound: Cc1ccc(S(=O)(=O)NC(=O)OCc2ccccc2)c(-c2ccc(Cn3cncn3)cc2)c1
IC50 [1]: > 10000 nM | IC50 [2]: > 10000 nM

Compound: CCOC(=O)NS(=O)(=O)c1ccc(CC(C)C)cc1-c1ccc(Cn2cncn2)cc1
IC50 [1]: 10 nM | IC50 [2]: > 10000 nM

Compound: CC(C)Cc1ccc(S(=O)(=O)NC(=O)OC(C)(C)C)c(-c2ccc(Cn3cncn3)cc2)c1
IC50 [1]: 55 nM | IC50 [2]: > 10000 nM

Compound: Cc1cc(Cn2cnc3c2C[C@@H](C(=O)O)N(C(=O)C(c2ccccc2)c2ccccc2)C3)ccc1N(C)C
IC50 [1]: 29 nM | IC50 [2]: > 10000 nM

Further lines, with some results ahead:

IC50 [1]: 31 nM | IC50 [2]: > 10000 nM
Compound: CCCCC(=O)NS(=O)(=O)c1ccc(CC(C)C)cc1-c1ccc(Cn2cncn2)cc1

IC50 [3]: > 10000 nM | IC50 [4]: 2.5 nM
Compound: CCCCc1nn(C)c(=O)n1Cc1ccc(-n2cccc2-c2nnn[nH]2)cc1

IC50 [1]: 0.4 nM | IC50 [2]: > 10000 nM
Compound: CCCCOC(=O)NS(=O)(=O)c1ccc(CC(C)C)cc1-c1ccc(Cn2cncn2)cc1
Activity [5]: 7.25 bpm | Activity [6]: -7.25 mmHg | Activity [7]: -15.22 mmHg | Activity [8]: -20.94 mmHg | Activity [9]: -14.29 mmHg | Activity [10]: -15.09 mmHg | Activity [11]: 4.93 mmHg | Activity [12]: -14.53 bpm | Activity [13]: -21.88 mmHg | Activity [14]: -14.1 mmHg | Activity [15]: -3.55 mmHg | Activity [16]: -14.16 mmHg | Activity [17]: -12.32 mmHg | Activity [18]: -5.02 bpm | Activity [19]: -4.26 mmHg | Activity [20]: -21.36 mmHg | Activity [21]: -14.33 bpm | Activity [22]: 4.43 mmHg | Activity [23]: -16.69 bpm | Activity [24]: -4.78 mmHg

IC50 [1]: 64 nM | IC50 [2]: > 10000 nM
Compound: CCOC(=O)NS(=O)(=O)c1ccc(C)cc1-c1ccc(Cn2cncn2)cc1

IC50 [1]: 5 nM | IC50 [2]: > 10000 nM
Compound: CCCCOC(=O)NS(=O)(=O)c1ccc(OC)cc1-c1ccc(Cn2cncn2)cc1
Activity [5]: 7.05 bpm | Activity [6]: -3.41 mmHg | Activity [7]: -10.1 mmHg | Activity [8]: -18.94 mmHg | Activity [9]: -10.71 mmHg | Activity [10]: -12.19 mmHg | Activity [11]: -4.21 mmHg | Activity [12]: -13.45 bpm | Activity [13]: -17.08 mmHg | Activity [14]: -13.1 mmHg | Activity [15]: -5.06 mmHg | Activity [16]: -10.15 mmHg | Activity [17]: -10.32 mmHg | Activity [18]: -7.64 bpm | Activity [19]: -4.26 mmHg | Activity [20]: -17.36 mmHg | Activity [21]: -22.9 bpm | Activity [22]: -4.09 mmHg | Activity [23]: -14.47 bpm | Activity [24]: -5.62 mmHg

IC50 [1]: 16 nM | IC50 [2]: > 10000 nM
Compound: CCCCOC(=O)NS(=O)(=O)c1ccc(C)cc1-c1ccc(Cn2cncn2)cc1

IC50 [1]: 10 nM | IC50 [2]: > 10000 nM
Compound: CCCCOC(=O)NS(=O)(=O)c1ccc(CN(CC)CC)cc1-c1ccc(Cn2cncn2)cc1
